Compound activity: PubChem, Johns Hopkins Ion Channel Center
This is a sample that favours compounds with a hit; in the whole collection about 3.8% have one here.
hERG protect – shields human hERG channel from block by proarrhythmic agents. Q12809. CHO-hERG, FluxOR thallium flux, dofetilide IC70 present. activation (rescue from dofetilide block), less the hit threshold, % at 10 µM. actives 0.51% (n = 310,000);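 active = activation above the mean of controls blocked by dofetilide plus 5 SD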;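 also: thallium influx through hERG after potassium depolarization seen as dye fluorescence rise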
Target sequence (Q12809 whole entry, looked up): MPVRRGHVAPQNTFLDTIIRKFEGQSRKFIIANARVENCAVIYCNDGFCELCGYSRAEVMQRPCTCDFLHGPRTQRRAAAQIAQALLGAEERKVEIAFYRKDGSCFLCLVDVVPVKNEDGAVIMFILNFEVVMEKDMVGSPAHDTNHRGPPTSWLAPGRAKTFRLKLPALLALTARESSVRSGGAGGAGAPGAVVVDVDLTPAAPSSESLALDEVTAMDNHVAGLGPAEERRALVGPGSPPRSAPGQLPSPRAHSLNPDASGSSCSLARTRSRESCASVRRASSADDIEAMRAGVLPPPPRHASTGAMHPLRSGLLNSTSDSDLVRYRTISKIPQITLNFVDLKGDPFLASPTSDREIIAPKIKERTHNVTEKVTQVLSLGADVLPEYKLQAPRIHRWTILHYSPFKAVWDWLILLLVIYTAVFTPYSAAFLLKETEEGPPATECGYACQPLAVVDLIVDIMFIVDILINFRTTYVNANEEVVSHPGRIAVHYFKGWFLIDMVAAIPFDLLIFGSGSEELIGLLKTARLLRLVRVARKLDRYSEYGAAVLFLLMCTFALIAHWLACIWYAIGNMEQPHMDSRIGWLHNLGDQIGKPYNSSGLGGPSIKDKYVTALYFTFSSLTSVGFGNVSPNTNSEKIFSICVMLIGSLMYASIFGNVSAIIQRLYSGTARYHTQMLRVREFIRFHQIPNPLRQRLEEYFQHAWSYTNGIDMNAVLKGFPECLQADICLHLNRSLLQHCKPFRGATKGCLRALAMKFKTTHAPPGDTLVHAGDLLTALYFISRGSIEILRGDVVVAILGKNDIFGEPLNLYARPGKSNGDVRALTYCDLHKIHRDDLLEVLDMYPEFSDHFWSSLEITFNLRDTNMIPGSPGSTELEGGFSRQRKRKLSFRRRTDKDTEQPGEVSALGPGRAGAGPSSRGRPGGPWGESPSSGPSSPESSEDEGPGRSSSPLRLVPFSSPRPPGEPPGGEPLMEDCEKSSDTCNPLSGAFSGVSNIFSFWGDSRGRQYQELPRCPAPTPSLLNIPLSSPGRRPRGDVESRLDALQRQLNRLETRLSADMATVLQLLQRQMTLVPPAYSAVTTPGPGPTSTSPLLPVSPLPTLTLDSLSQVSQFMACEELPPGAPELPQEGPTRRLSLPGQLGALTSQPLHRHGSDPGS
KCNQ1 inh – human KCNQ1 channel inhibition; P51787; CHO-K1 KCNQ1, FluxOR thallium flux fluorescence; hits give high values; B-score at 10 µM; actives 1.3% (n = 310,000); AID 2642;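 active = compounds whose thallium flux B-score, printed positive for inhibition, exceeds three library SD while starting fluorescence stays within three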;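 also: channel opened by potassium depolarization with thallium stimulus after 20 min compound exposure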
KCNQ1 pot – potentiators or activators of human KCNQ1 potassium channel | P51787 | CHO-K1 KCNQ1, thallium flux FluxOR fluorescence; hits give high values | B-score at 10 µM | actives 0.35% (n = 310,000) | AID 2648;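 active = fluorescence ratio B-score, a plate-corrected score, at least three library SD, with initial intensity B-score within 5 SD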
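Test system: CHO-K1 cells stably expressing KCNQ1 / Medium: assay buffer / Also added: depolarizing K+/Tl+ stimulus, K2SO4 and Tl2SO4 each 12.5 mM in 5x stock / Incubation: 90 min dye loading and 20 min compound exposure, both at room temperature / Signal: thallium influx via FluxOR fluorescence, kinetic imaging / Evaluation: B score of baseline-normalized fluorescence ratio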
KCNK9 block – blocks the human KCNK9 two-pore domain potassium channel; Q9NPC2; HEK293 KCNK9, FluxOR thallium flux fluorescence; hits give low values; B-score at 10 µM; actives 1.2% (n = 310,000);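 active = ratio B-score over 3 SD below the library mean, with starting fluorescence within 5 SD of its mean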;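 also: negative B-score means less thallium flux so channel inhibition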
Kir21 inh – inhibitors of mouse Kir2.1 inward-rectifier potassium channel | HEK293-Kir2.1, FluxOR thallium flux fluorescence; hits give low values | B-score at 10 µM | actives 0.85% (n = 310,000) | AID 1672;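 active = fluorescence ratio B-score at or below minus 3 SD of library scores, with starting-brightness B-score within 2 SD, cut at about -4.2 in these data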;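 also: channel flux triggered by added potassium and thallium sulfate stimulus; B-score of peak minus minimum fluorescence over baseline after thallium stimulus; more negative B-score means stronger Kir2.1 block with less thallium influx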
KCNK3 block – human KCNK3 channel inhibition, primary screen | O14649 | actives 0.84% (n = 340,000) | CHO-KCNK3 thallium flux, FluxOR fluorescence; hits give low values | B-score at 10 µM;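 active = B-score under library mean minus 4 SD, starting fluorescence ratio at most library mean plus 5 SD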;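 also: more negative B-score means stronger inhibition of thallium flux through KCNK3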
KCNK3 confirm – human KCNK3 channel inhibition, confirmation assay. shares compounds with KCNK3 block. ratio percent of control, % at 10 µM. actives 99% (n = 2,400). CHO-KCNK3 thallium flux, FluxOR fluorescence; 0% buffer, 100% carvedilol maximal block. AID 651638;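 active = ratio percent of control, averaged over triplicates, above buffer control mean plus 5 SD, cut at about 64% in these data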;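 also: ratio is the fluorescence rise from min to max over baseline after thallium stimulus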
KCNK3 noninduced – KCNK3 inhibitor counter-screen hit in non-induced cells; shares compounds with KCNK3 block; non-induced KCNK3 parental cells, FluxOR thallium flux; hits give low values; thallium flux ratio (lower = more inhibition) at 10 µM; actives 40% (n = 2,400); AID 651747;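 active = thallium flux ratio, averaged over three wells, more than 5 SD below the buffer control mean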;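 also: host cells are CHO cells without KCNK3 induction; ratio is peak minus trough fluorescence over baseline then normalized to buffer controls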
Active calls of the source: *; i = inactive; x = no result shown.

SMILES	hERG protect	KCNQ1 inh	KCNQ1 pot	KCNK9 block	Kir21 inh	KCNK3 block	KCNK3 confirm	KCNK3 noninduced
Cc1ccc(NC(=S)NCc2ccc3c(c2)OCO3)cc1	-7	i	i	i	1.7	i	x	x
O=C(CSC1=N/C(=C/c2ccco2)C(=O)N1c1ccc(OC(F)F)cc1)NC1CCS(=O)(=O)C1 (configuration not stated)	-10	i	i	i	-0.2	-8.9*	83*	i
Cc1cc(C(=O)CN2C(=O)C(=O)N(Cc3ccccc3)C2=O)c(C)n1Cc1ccccc1	x	x	x	x	x	i	x	x
Cc1cccc(C(=O)c2cnc3ccccc3c2-c2ccccc2)c1	-19	i	i	-6.7*	-0.46	-11*	129*	0.14*
COc1ccc(N2CCN(C(=O)Cc3ncc(C(F)(F)F)cc3Cl)CC2)cc1	-8	i	i	i	1.6	i	x	x
O=C(N/N=C/C(Cl)=C/c1ccccc1)c1ccccc1F	-6	i	i	i	-3.3	i	x	x
CCOC(=O)c1c(C)[nH]c(C)c1C(=O)COc1ncnc2ccccc12	-11	i	i	i	1	i	x	x
CCOC(=O)C1=C(c2ccccc2)NC(SCC(=O)Nc2cccc(C)c2)=C(C#N)C1c1ccco1 (configuration not stated)	-7	i	i	-6.7*	-0.32	-8.7*	113*	i
O=C(NNC(=O)c1cc(-c2ccccc2)nc2ccccc12)Nc1cccc(Cl)c1	-22	13*	i	i	1.2	-9.9*	115*	i
Cc1oc(-c2ccccc2)cc1C(=O)Nc1cccc2ccccc12	-9	i	i	i	0.36	-11*	119*	0.16*
O=C(Cn1nnc(-c2ccccc2)n1)NCC(=O)Nc1ccc(F)c(F)c1F	x	x	x	x	x	i	x	x
CC(=O)c1cccc([N+](=O)[O-])c1	x	x	x	x	x	i	x	x
Cc1ccc(-c2nnc(N3CCCCC3)c3ccccc23)cc1	-12	i	i	i	0.41	i	x	x
CN1CCN(c2ccccc2NC(=O)c2ccc(Br)o2)CC1	-3	i	i	i	-2	i	x	x
Cc1c(Cl)cccc1NC(=S)NCC1COc2ccccc2O1 (configuration not stated)	-9	i	i	i	-2.9	-8.9*	125*	0.14*
Cc1ccc(C(=O)n2nc(-c3ccccc3)nc2NCc2ccco2)cc1	-8	i	i	i	-0.03	i	x	x
COc1ccc(C2=NS(=O)(=O)N(C)C(C(=O)Nc3cc(C)ccc3O)=C2)cc1OC	-35	9*	i	i	0.28	-9.2*	95*	i
CC(CCc1ccco1)NC(=O)c1cccc2c1C(=O)N(C1CCCCC1)C2 (configuration not stated)	-15	i	i	i	-0.21	i	x	x
Cc1ccc(Cn2nnc3c(=O)[nH]c(C4CCN(S(=O)(=O)c5cc(C)ccc5C)CC4)nc32)cc1	-8	i	i	i	-0.49	i	x	x
CC(=Nc1ccc(Br)cc1)c1sc2ccccc2c1O	-8	i	i	i	0.2	-11*	131*	i
O=C(NC1CCN(Cc2ccccc2)CC1)c1ccccc1OCc1ccccc1Cl	-17	i	i	-7.8*	-6.7*	-11*	99*	i
Cc1noc(C)c1COC(=O)CNC(=O)c1cccc(F)c1	-14	i	i	i	0.04	i	x	x
CCOC(=O)c1cc(C#N)c(SCC(=O)c2cc(C#N)c(SC)nc2C)[nH]c1=O	-12	i	i	i	-0.71	-10*	122*	0.13*
Cc1cccc(Sc2c(C=O)c3ccccc3n2C)c1	-6	i	i	i	-0.87	-10*	110*	0.14*
Cc1cc(O)c(C(C)C)cc1NC(=O)Nc1cc(Cl)ccc1Cl	x	x	x	x	x	-12*	114*	0.16*
SMILES	hERG protect	KCNQ1 inh	KCNQ1 pot	KCNK9 block	Kir21 inh	KCNK3 block	KCNK3 confirm	KCNK3 noninduced
O=C(Nc1ccncc1)C1(c2ccccc2)CCCC1	1	i	i	i	-0.02	i	x	x
CC(C)CN(CC(C)C)c1nc(N)c(C#N)c(CC#N)c1C#N	-3	i	i	-7.5*	-2.2	-11*	92*	i
CCN(c1ccccc1)c1cc(C)nc2nc(C)nn12	-6	i	i	i	-0.69	i	x	x
O=C(Nc1nccs1)[C@@H]1CCCN1C(=O)c1cccs1	-9	i	i	i	0.19	i	x	x
CCOC(=O)c1ccc(NC(=O)CSCc2ccco2)cc1	-22	i	i	i	-1.6	-9.2*	91*	i
COCC1CCCN(C(=O)c2ccc3nc(Cc4cccc(Cl)c4)oc3c2)C1 (configuration not stated)	-6	i	i	i	-0.99	-9.5*	96*	i
Cc1cc2[nH]c3c4ccccc4nc(C)c3c2cc1C	x	x	x	x	x	i	x	x
O=[N+]([O-])c1cc([N+](=O)[O-])c(Oc2cccc(Cl)c2Cl)cc1NN1CCCCC1	-6	i	i	i	0.1	i	x	x
Cn1cc([C@@H]2C[C@H]3CN(Cc4cccc(Cl)c4)C(=O)[C@]34CCCN24)c(-c2ccccc2)n1	-6	i	i	-7.3*	-1.9	-9.7*	100*	i
CC1=Nc2ccccc2/C1=C/c1sc(=N)n(-c2nccs2)c1O	-24	10*	i	i	-2.6	-10*	175*	0.089*
CCOC(=O)/C(C#N)=C/c1cc2ccccc2nc1N1CCCCC1	-9	12*	i	-7.3*	-0.01	-9.5*	0	i
CCSc1nc2c(c(-c3ccc(C)o3)c1C#N)CCCC2	-7	i	i	-6.7*	-1.6	-8.8*	96*	i
CCn1cnc2sc(-c3ccccc3)cc2c1=O	-7	i	i	i	-1.7	i	x	x
CCCn1c(C)cc(-c2csc(N)n2)c1C	-11	i	i	i	0.24	i	x	x
CC1CC(C)(C)CC2(C1)NC(=O)N(CC(=O)N1CCN(S(=O)(=O)c3cccc(F)c3)CC1)C2=O (configuration not stated)	x	x	x	x	x	i	x	x
